Laboratory results from paper PMC3924769 (Cell metabolism, 2014).

How the values were obtained:
daf-9(dh6) worms = assay: daf-9; format: in vivo, C. elegans; conditions: 27 °C; for daf-9(dh6) dauer rescue activity (in vivo), in words: 0.1 nM – 500 nM tested
In short: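 Test compound in ethanol (0.1–500 nM final, calculated over the agar volume) or ethanol alone was mixed with concentrated E. coli OP50 and plated on cholesterol-free NGM agar. About 100 daf-9(dh6) eggs from a 4–8 h egg lay were added per plate and scored for dauer arrest versus development after 60 h at 27 °C. A reference dafachronic acid at 100 nM was the positive control. Two replicates, mean ±SD.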

DAF-12 [1] = molecular target: T1, DAF-12 (Caenorhabditis elegans, UniProt G5EFF5); assay: Luciferase assay for DAF-12 transcriptional activation in HEK-293T cells; format: cell-based, C. elegans; conditions: 1 nM – 3125 nM tested
T1 sequence (G5EFF5 1-753): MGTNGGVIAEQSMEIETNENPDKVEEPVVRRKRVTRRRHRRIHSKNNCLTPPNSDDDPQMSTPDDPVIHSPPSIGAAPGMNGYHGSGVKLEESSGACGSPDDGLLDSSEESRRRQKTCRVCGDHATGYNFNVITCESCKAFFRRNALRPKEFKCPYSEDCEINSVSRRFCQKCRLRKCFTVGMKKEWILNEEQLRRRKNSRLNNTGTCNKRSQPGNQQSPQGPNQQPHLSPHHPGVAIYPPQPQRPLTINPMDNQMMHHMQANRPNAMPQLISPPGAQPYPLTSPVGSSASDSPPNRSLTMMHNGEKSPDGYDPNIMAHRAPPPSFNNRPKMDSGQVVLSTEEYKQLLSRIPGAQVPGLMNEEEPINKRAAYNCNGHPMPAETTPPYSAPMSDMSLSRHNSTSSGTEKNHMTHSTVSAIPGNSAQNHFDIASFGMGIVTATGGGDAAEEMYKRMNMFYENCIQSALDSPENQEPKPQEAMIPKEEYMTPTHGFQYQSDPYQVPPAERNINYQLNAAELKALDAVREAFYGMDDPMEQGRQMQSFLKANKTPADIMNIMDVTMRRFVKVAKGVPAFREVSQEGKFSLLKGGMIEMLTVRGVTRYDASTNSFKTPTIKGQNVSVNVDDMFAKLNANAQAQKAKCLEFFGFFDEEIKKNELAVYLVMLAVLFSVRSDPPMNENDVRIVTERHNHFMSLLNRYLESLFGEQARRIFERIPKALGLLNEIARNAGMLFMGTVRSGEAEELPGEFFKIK
In short: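 HEK-293T cells were calcium-phosphate co-transfected with full-length DAF-12, a mir84p-luciferase reporter, GFP and β-galactosidase vectors. Ethanol solutions of test compound (1–3125 nM), or ethanol alone, were added 8 h post-transfection. Luciferase and β-galactosidase activities were read 16 h after addition. A reference dafachronic acid at 100 nM was the positive control. Triplicates, mean ±SD.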

DAF-12 [2] = molecular target: T1, DAF-12; assay: Alphascreen assay for ligand-dependent recruitment of SRC1-4 peptide by DAF-12; format: biochemical, C. elegans; conditions: read-out: EC50, recruitment of SRC1-4 peptide by DAF-12
In short: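 Test compound binding to DAF-12 was measured by AlphaScreen as ligand-dependent recruitment of the SRC1-4 peptide, which carries the SRC-1 NR-box motif. Signal was expressed as fold activation over an ethanol control and reported as mean ±SEM.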

[3] = tested on: glp-1;daf-36 double mutant worms; assay: Lifespan of germline-deficient glp-1; format: in vivo, C. elegans; conditions: 100 nM, glp-1;daf-36 worms

SMILES | DAF-12 activation in luciferase assay (in vitro), in words (DAF-12 [1]) | EC50 (DAF-12 [2]) [nM] | EC50 (daf-9(dh6) worms; read-out: EC50, daf-9(dh6) dauer rescue, plate based assay, synthetic compound) [nM] | daf-9(dh6) dauer rescue activity (in vivo), in words (daf-9(dh6) worms) | Restoration of glp-1-dependent lifespan extension [3]
C[C@H](CCC[C@H](C)C(=O)O)[C@H]1CC[C@H]2C3=CCC4C[C@H](O)CC[C@]4(C)[C@H]3CC[C@]12C (stereo partly drawn) [3α-OH-Δ^7-DA, (25S)-3α-hydroxy cholest-7-enoic acid] | active | 200 |  | active | 
CC(CCCC(C)C1CCC2C3=CCC4CC(O)CCC4(C)C3CCC21C)C(=O)O (stereo not drawn) [3β-OH-Δ^7-DA] | did not activate DAF-12 in mammalian cells at any tested concentration |  |  |  | 

Continued, in another order:

DAF-12 activation in luciferase assay (in vitro), in words (DAF-12 [1]) | EC50 (DAF-12 [2]) [nM] | EC50 (daf-9(dh6) worms; read-out: EC50, daf-9(dh6) dauer rescue, plate based assay, synthetic compound) [nM] | SMILES | daf-9(dh6) dauer rescue activity (in vivo), in words (daf-9(dh6) worms) | Restoration of glp-1-dependent lifespan extension [3]
active |  |  | C[C@H](CCC[C@H](C)C(=O)O)[C@H]1CC[C@H]2[C@@H]3CCC4CC(=O)CC[C@]4(C)[C@H]3CC[C@]12C (stereo partly drawn) [Δ^0-DA, (25S)-3-keto-cholestanoic acid] | active | 
 | 15 | 2 | CC(CCC[C@@H](C)[C@H]1CC[C@H]2C3=CCC4CC(=O)C=C[C@]4(C)[C@H]3CC[C@]12C)C(=O)O (some centres unmarked) [Δ^1,7-DA, 3-oxocholesta-1,7-dienoic acid] |  | fully restore glp-1-dependent lifespan extension
 | 8 |  | C[C@H](CCC[C@H](C)C(=O)O)[C@H]1CC[C@H]2C3=CC[C@H]4CC(=O)CC[C@]4(C)[C@H]3CC[C@]12C [Δ^7-DA, Δ^7-dafachronic acid, reference compound] |  | fully restore glp-1-dependent lifespan extension
